From ChEMBL document CHEMBL5376013, “Design, synthesis and biological evaluation of novel morpholinopyrimidine-5-carbonitrile derivatives as dual PI3K/mTOR inhibitors” (RSC Med Chem, 2024)

Assays:
Type in all cases: functional
Details in all cases: read-out: GI
[1] = system: CCRF-CEM; test: Antitumor activity against human CCRF-CEM cells assessed as growth inhibition at 10 uM relative to control
Procedure, shortened: (§1)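 After drug addition, plates were incubated 48 h at 37 °C under 5% CO2. Adherent cells were fixed with cold TCA (10% final, 60 min, 4 °C) and suspension cells with 16% final TCA. Staining used 0.4% SRB in 1% acetic acid, solubilized in 10 mM trizma, read at A515. Percent growth was calculated from time-zero, control and treated absorbances.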

[2] = system: HL-60; test: Antitumor activity against human HL-60 cells assessed as growth inhibition at 10 uM relative to control; procedure, shortened: as §1
[3] = system: K562; test: Antitumor activity against human K562 cells assessed as growth inhibition at 10 uM relative to control; procedure, shortened: as §1
[4] = system: MOLT-4; test: Antitumor activity against human MOLT-4 cells assessed as growth inhibition at 10 uM relative to control; procedure, shortened: as §1
[5] = system: RPMI-8226; test: Antitumor activity against human RPMI-8226 cells assessed as growth inhibition at 10 uM relative to control; procedure, shortened: as §1
[6] = system: SR; test: Antitumor activity against human SR cells assessed as growth inhibition at 10 uM relative to control
Procedure, shortened: (§2)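 Drug exposure 48 h at 37 °C, 5% CO2. Adherent cells fixed with cold TCA (10% final), suspension cells with TCA (16% final). Stained with 0.4% SRB in 1% acetic acid, dissolved in 10 mM Tris, A515. Growth relative to time-zero and untreated control.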

[7] = system: EKVX; test: Antitumor activity against human EKVX cells assessed as growth inhibition at 10 uM relative to control; procedure, shortened: as §1
[8] = system: HOP-62; test: Antitumor activity against human HOP-62 cells assessed as growth inhibition at 10 uM relative to control; procedure, shortened: as §1
[9] = system: HOP-92; test: Antitumor activity against human HOP-92 cells assessed as growth inhibition at 10 uM relative to control; procedure, shortened: as §1
[10] = system: NCI-H226; test: Antitumor activity against human NCI-H226 cells assessed as growth inhibition at 10 uM relative to control; procedure, shortened: as §1
[11] = system: NCI-H23; test: Antitumor activity against human NCI-H23 cells assessed as growth inhibition at 10 uM relative to control; procedure, shortened: as §1
[12] = system: NCI-H322M; test: Antitumor activity against human NCI-H322M cells assessed as growth inhibition at 10 uM relative to control; procedure, shortened: as §1
[13] = system: NCI-H522; test: Antitumor activity against human NCI-H522 cells assessed as growth inhibition at 10 uM relative to control; procedure, shortened: as §1
[14] = system: COLO 205; test: Antitumor activity against human COLO 205 cells assessed as growth inhibition at 10 uM relative to control; procedure, shortened: as §1
[15] = system: HCC 2998; test: Antitumor activity against human HCC 2998 cells assessed as growth inhibition at 10 uM relative to control; procedure, shortened: as §1
[16] = system: HCT-116; test: Antitumor activity against human HCT-116 cells assessed as growth inhibition at 10 uM relative to control; procedure, shortened: as §1
[17] = system: KM12; test: Antitumor activity against human KM12 cells assessed as growth inhibition at 10 uM relative to control; procedure, shortened: as §1
[18] = system: SW-620; test: Antitumor activity against human SW-620 cells assessed as growth inhibition at 10 uM relative to control; procedure, shortened: as §2
[19] = system: SF-268; test: Antitumor activity against human SF-268 cells assessed as growth inhibition at 10 uM relative to control; procedure, shortened: as §1
[20] = system: SF-295; test: Antitumor activity against human SF-295 cells assessed as growth inhibition at 10 uM relative to control; procedure, shortened: as §1
[21] = system: SF-539; test: Antitumor activity against human SF-539 cells assessed as growth inhibition at 10 uM relative to control; procedure, shortened: as §1
[22] = system: SNB-19; test: Antitumor activity against human SNB-19 cells assessed as growth inhibition at 10 uM relative to control; procedure, shortened: as §2
[23] = system: SNB-75; test: Antitumor activity against human SNB-75 cells assessed as growth inhibition at 10 uM relative to control; procedure, shortened: as §2
[24] = system: U-251; test: Antitumor activity against human U-251 cells assessed as growth inhibition at 10 uM relative to control; procedure, shortened: as §2
[25] = system: LOX IMVI; test: Antitumor activity against human LOX IMVI cells assessed as growth inhibition at 10 uM relative to control; procedure, shortened: as §1
[26] = system: Malme-3M; test: Antitumor activity against human Malme-3M cells assessed as growth inhibition at 10 uM relative to control; procedure, shortened: as §1
[27] = system: M14; test: Antitumor activity against human M14 cells assessed as growth inhibition at 10 uM relative to control; procedure, shortened: as §1
[28] = system: MDA-MB-435; test: Antitumor activity against human MDA-MB-435 cells assessed as growth inhibition at 10 uM relative to control; procedure, shortened: as §1
[29] = system: SK-MEL-28; test: Antitumor activity against human SK-MEL-28 cells assessed as growth inhibition at 10 uM relative to control; procedure, shortened: as §2
[30] = system: SK-MEL-5; test: Antitumor activity against human SK-MEL-5 cells assessed as growth inhibition at 10 uM relative to control; procedure, shortened: as §2
[31] = system: IGROV-1; test: Antitumor activity against human IGROV-1 cells assessed as growth inhibition at 10 uM relative to control; procedure, shortened: as §1
[32] = system: OVCAR-3; test: Antitumor activity against human OVCAR-3 cells assessed as growth inhibition at 10 uM relative to control; procedure, shortened: as §1
[33] = system: OVCAR-8; test: Antitumor activity against human OVCAR-8 cells assessed as growth inhibition at 10 uM relative to control; procedure, shortened: as §1
[34] = system: NCI/ADR-RES; test: Antitumor activity against human NCI-ADR-RES cells assessed as growth inhibition at 10 uM relative to control; procedure, shortened: as §1
[35] = system: 786-0; test: Antitumor activity against human 786-0 cells assessed as growth inhibition at 10 uM relative to control; procedure, shortened: as §1
[36] = system: A498; test: Antitumor activity against human A498 cells assessed as growth inhibition at 10 uM relative to control; procedure, shortened: as §1
[37] = system: ACHN; test: Antitumor activity against human ACHN cells assessed as growth inhibition at 10 uM relative to control; procedure, shortened: as §1
[38] = system: RXF 393; test: Antitumor activity against human RXF 393 cells assessed as growth inhibition at 10 uM relative to control; procedure, shortened: as §1
[39] = system: UO-31; test: Antitumor activity against human UO-31 cells assessed as growth inhibition at 10 uM relative to control; procedure, shortened: as §2
[40] = system: PC-3; test: Antitumor activity against human PC-3 cells assessed as growth inhibition at 10 uM relative to control; procedure, shortened: as §1
[41] = system: DU-145; test: Antitumor activity against human DU-145 cells assessed as growth inhibition at 10 uM relative to control; procedure, shortened: as §1
[42] = system: MDA-MB-231; test: Antitumor activity against human MDA-MB-231 cells assessed as growth inhibition at 10 uM relative to control; procedure, shortened: as §1
[43] = system: Hs-578T; test: Antitumor activity against human Hs-578T cells assessed as growth inhibition at 10 uM relative to control; procedure, shortened: as §1
[44] = system: BT-549; test: Antitumor activity against human BT-549 cells assessed as growth inhibition at 10 uM relative to control; procedure, shortened: as §1
[45] = system: T47D; test: Antitumor activity against human T47D cells assessed as growth inhibition at 10 uM relative to control; procedure, shortened: as §2
[46] = system: MDA-MB-468; test: Antitumor activity against human MDA-MB-468 cells assessed as growth inhibition at 10 uM relative to control; procedure, shortened: as §1

With `N#Cc1c(-c2ccc(Cl)cc2)nc(NN2C(=O)CCC2=O)nc1N1CCOCC1` the inhibition of growth at 10 µM [1] was less than 1%, the inhibition of growth at 10 µM [2] was less than 1% and the inhibition of growth at 10 µM [3] was less than 1%. It also gave an inhibition of growth at 10 µM [4] of less than 1%, an inhibition of growth at 10 µM [5] of less than 1% and an inhibition of growth at 10 µM [6] of less than 1%. For the same compound, the inhibition of growth at 10 µM [7] was less than 1%, the inhibition of growth at 10 µM [8] was less than 1% and the inhibition of growth at 10 µM [9] was less than 1%. The inhibition of growth at 10 µM [10] was less than 1%, the inhibition of growth at 10 µM [11] was less than 1% and the inhibition of growth at 10 µM [12] was less than 1%. The inhibition of growth at 10 µM [13] was 16%, the inhibition of growth at 10 µM [14] was less than 1% and the inhibition of growth at 10 µM [15] was less than 1%. The inhibition of growth at 10 µM [16] was less than 1%, the inhibition of growth at 10 µM [17] was less than 1% and the inhibition of growth at 10 µM [18] was less than 1%. It also gave an inhibition of growth at 10 µM [19] of less than 1%, an inhibition of growth at 10 µM [20] of less than 1% and an inhibition of growth at 10 µM [21] of less than 1%. It also gave an inhibition of growth at 10 µM [22] of less than 1%, an inhibition of growth at 10 µM [23] of 33.9% and an inhibition of growth at 10 µM [24] of less than 1%. The inhibition of growth at 10 µM [25] was less than 1%, the inhibition of growth at 10 µM [26] was less than 1% and the inhibition of growth at 10 µM [27] was less than 1%. The inhibition of growth at 10 µM [28] was less than 1%, the inhibition of growth at 10 µM [29] was less than 1% and the inhibition of growth at 10 µM [30] was less than 1%. The inhibition of growth at 10 µM [31] was less than 1%, the inhibition of growth at 10 µM [32] was less than 1% and the inhibition of growth at 10 µM [33] was less than 1%. It also gave an inhibition of growth at 10 µM [34] of less than 1%, an inhibition of growth at 10 µM [35] of less than 1% and an inhibition of growth at 10 µM [36] of less than 1%. The inhibition of growth at 10 µM [37] was less than 1%, the inhibition of growth at 10 µM [38] was less than 1% and the inhibition of growth at 10 µM [39] was 12.5%. The inhibition of growth at 10 µM [40] was less than 1%, the inhibition of growth at 10 µM [41] was less than 1% and the inhibition of growth at 10 µM [42] was less than 1%. The inhibition of growth at 10 µM [43] was less than 1%, the inhibition of growth at 10 µM [44] was less than 1% and the inhibition of growth at 10 µM [45] was less than 1%. It also gave an inhibition of growth at 10 µM [46] of less than 1%.
`Cc1cc(C)n(-c2nc(-c3ccc(Cl)cc3)c(C#N)c(N3CCOCC3)n2)n1` was tested, and the inhibition of growth at 10 µM [1] was less than 1%, the inhibition of growth at 10 µM [2] was less than 1% and the inhibition of growth at 10 µM [3] was less than 1%. For the same compound, the inhibition of growth at 10 µM [4] was 13.3%, the inhibition of growth at 10 µM [5] was 15.4% and the inhibition of growth at 10 µM [6] was less than 1%. For the same compound, the inhibition of growth at 10 µM [7] was 34.9%, the inhibition of growth at 10 µM [8] was 19.9% and the inhibition of growth at 10 µM [9] was 24.7%. The inhibition of growth at 10 µM [10] was 14%, the inhibition of growth at 10 µM [11] was 16% and the inhibition of growth at 10 µM [12] was less than 1%. For the same compound, the inhibition of growth at 10 µM [13] was 14.3%, the inhibition of growth at 10 µM [14] was 18.9% and the inhibition of growth at 10 µM [15] was less than 1%. For the same compound, the inhibition of growth at 10 µM [16] was 17%, the inhibition of growth at 10 µM [17] was less than 1% and the inhibition of growth at 10 µM [18] was less than 1%. It also gave an inhibition of growth at 10 µM [19] of 14.4%, an inhibition of growth at 10 µM [20] of less than 1% and an inhibition of growth at 10 µM [21] of 16%. For the same compound, the inhibition of growth at 10 µM [22] was 14.2%, the inhibition of growth at 10 µM [23] was 40.1% and the inhibition of growth at 10 µM [24] was less than 1%. For the same compound, the inhibition of growth at 10 µM [25] was 20.1%, the inhibition of growth at 10 µM [26] was less than 1% and the inhibition of growth at 10 µM [27] was less than 1%. For the same compound, the inhibition of growth at 10 µM [28] was less than 1%, the inhibition of growth at 10 µM [29] was less than 1% and the inhibition of growth at 10 µM [30] was 14.5%. It also gave an inhibition of growth at 10 µM [31] of 23.4%, an inhibition of growth at 10 µM [32] of 12.1% and an inhibition of growth at 10 µM [33] of less than 1%. The inhibition of growth at 10 µM [34] was 10.6%, the inhibition of growth at 10 µM [35] was 15.2% and the inhibition of growth at 10 µM [36] was 46.3%. The inhibition of growth at 10 µM [37] was 11.8%, the inhibition of growth at 10 µM [38] was 30.5% and the inhibition of growth at 10 µM [39] was 45.2%. It also gave an inhibition of growth at 10 µM [40] of less than 1%, an inhibition of growth at 10 µM [41] of less than 1% and an inhibition of growth at 10 µM [42] of 28.8%. For the same compound, the inhibition of growth at 10 µM [43] was 12.3%, the inhibition of growth at 10 µM [44] was 30.5% and the inhibition of growth at 10 µM [45] was 22.1%. The inhibition of growth at 10 µM [46] was less than 1%.
